This is an account of results in ChEMBL document CHEMBL1909525, “Synthesis and anticonvulsant activity of novel 2,6-diketopiperazine derivatives. Part 1: perhydropyrrole[1,2-a]pyrazines” (Eur J Med Chem, 2011).

Data set [1] concerns Mus musculus. As to the kind of experiment: Anticonvulsant activity in albino Carworth Farms No.1 mouse assessed as protection against electric-current for 3 secs-induced seizure at 100 mg/kg, ip after 2 hrs by 6Hz minimal clonic seizure test. The class given is functional, organism-based. Details: dose 100 mg/kg. The method in brief:
(§1)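 6 Hz psychomotor seizure test in mice. Compound given i.p. as a suspension in 0.5% methylcellulose. Corneal stimulation at 32 mA, 0.2-ms monopolar rectangular pulses at 6 Hz for 3 s, from a constant-current device. Tests run 0.25–4 h after dosing. A mouse counted as protected if it resumed normal exploratory behaviour within 10 s; scored as protected/tested.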

Data set [2] relates to Mus musculus. As to the kind of experiment: Neurotoxicity in albino Carworth Farms No.1 mouse assessed as motor impairment at 30 mg/kg, ip after 0.5 hrs by rotarod test. The data set is classed as toxicity, organism-based. Further details: dose 30 mg/kg, route intraperitoneal. As to conditions: in vivo. Summed up:
(§2)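 Rotorod neurotoxicity in mice at 6 r.p.m. Compound given i.p. (30, 100, 300 mg/kg) in 0.5% methylcellulose; tested at 30 min and 4 h. Impairment is inability to keep equilibrium on the rod for a given time; scored as impaired/tested.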
(In general: Falling from the rotarod earlier than controls is read as motor impairment.)

Data set [3] deals with Mus musculus. As to the kind of experiment: Neurotoxicity in albino Carworth Farms No.1 mouse assessed as motor impairment at 100 mg/kg, ip after 0.5 hrs by rotarod test. The data set is classed as toxicity, organism-based. Details: dose 100 mg/kg, route intraperitoneal. As to conditions: in vivo. The method in brief: as §2
The subject of data set [4] is Mus musculus. As to the kind of experiment: Neurotoxicity in albino Carworth Farms No.1 mouse assessed as motor impairment at 300 mg/kg, ip after 0.5 hrs by rotarod test. As to conditions: in vivo. The data set is classed as toxicity, organism-based. Further details: dose 300 mg/kg, route intraperitoneal. The method in brief:
as §2

For data set [5], the system named is Mus musculus. Description: Anticonvulsant activity in albino Carworth Farms No.1 mouse assessed as protection against electric-current for 3 secs-induced seizure at 100 mg/kg, ip after 0.25 hrs by 6Hz minimal clonic seizure test. The class given is functional, organism-based. Details: dose 100 mg/kg. The method in brief: as §1
Data set [6] has as its system Mus musculus. Description: Anticonvulsant activity in albino Carworth Farms No.1 mouse assessed as protection against subcutaneous metrazol-induced seizure at 30 mg/kg, ip after 0.5 hrs. The data set is classed as functional, organism-based. Further details: dose 30 mg/kg. The method in brief:
(§3)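 Mouse scMET test. Compound given i.p. (30, 100 or 300 mg/kg) in 0.5% methylcellulose. Pentylenetetrazole 85 mg/kg (CD97) given s.c. at 0.5 or 4 h, then mice observed for 30 min. Protection is absence of clonic spasms; scored as protected/tested.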

Data set [7] has as its system Mus musculus. Description: Anticonvulsant activity in albino Carworth Farms No.1 mouse assessed as protection against subcutaneous metrazol-induced seizure at 30 mg/kg, ip after 4 hrs. The data set is classed as functional, organism-based. Details: dose 30 mg/kg. The method in brief:
as §3

Data set [8] deals with Mus musculus. Description: Anticonvulsant activity in albino Carworth Farms No.1 mouse assessed as protection against subcutaneous metrazol-induced seizure at 100 mg/kg, ip after 0.5 hrs. The data set is classed as functional, organism-based. Details: dose 100 mg/kg. Summed up: as §3
The subject of data set [9] is Mus musculus. As to the kind of experiment: Anticonvulsant activity in albino Carworth Farms No.1 mouse assessed as protection against subcutaneous metrazol-induced seizure at 100 mg/kg, ip after 4 hrs. The class given is functional, organism-based. Further details: dose 100 mg/kg. The method in brief:
as §3

Data set [10] has as its system Mus musculus. Description: Anticonvulsant activity in albino Carworth Farms No.1 mouse assessed as protection against subcutaneous metrazol-induced seizure at 300 mg/kg, ip after 0.5 hrs. Details: dose 300 mg/kg. The data set is classed as functional, organism-based. The method in brief:
as §3

Data set [11] concerns Mus musculus. Description: Anticonvulsant activity in albino Carworth Farms No.1 mouse assessed as protection against subcutaneous metrazol-induced seizure at 300 mg/kg, ip after 4 hrs. The class given is functional, organism-based. Further details: dose 300 mg/kg. The method in brief: as §3
The subject of data set [12] is Mus musculus. Description: Anticonvulsant activity in albino Carworth Farms No.1 mouse assessed as protection against electric-current for 3 secs-induced seizure at 100 mg/kg, ip after 4 hrs by 6Hz minimal clonic seizure test. The class given is functional, organism-based. Further details: dose 100 mg/kg. The method in brief: as §1
For data set [13], the system named is Mus musculus. Description: Neurotoxicity in albino Carworth Farms No.1 mouse assessed as motor impairment at 100 mg/kg, ip after 0.25 hrs by rotarod test. The data set is classed as toxicity, organism-based. Details: dose 100 mg/kg, route intraperitoneal. Conditions: in vivo. The method in brief:
(§4)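 Rotorod neurotoxicity in mice (18–25 g) following i.p. dosing of a suspension in 0.5% methylcellulose in water, tested at intervals between 0.25 and 4 h. Impairment was scored as failure to keep equilibrium on a 6 r.p.m. rod, reported as number impaired/number tested.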

Data set [14] concerns Mus musculus. Description: Neurotoxicity in albino Carworth Farms No.1 mouse assessed as motor impairment at 100 mg/kg, ip after 2 hrs by rotarod test. Conditions: in vivo. Further details: dose 100 mg/kg, route intraperitoneal. The data set is classed as toxicity, organism-based. The method in brief:
as §4

Data set [15] relates to Mus musculus. As to the kind of experiment: Neurotoxicity in albino Carworth Farms No.1 mouse assessed as motor impairment at 100 mg/kg, ip after 4 hrs by rotarod test. The class given is toxicity, organism-based. Further details: dose 100 mg/kg, route intraperitoneal. As to conditions: in vivo. The method in brief: as §2
Data set [16] is filed under the species Mus musculus. As to the kind of experiment: Protective index, ratio of TD50 for albino Carworth Farms No.1 mouse to ED50 for albino Carworth Farms No.1 mouse by 6Hz minimal clonic seizure test. The data set is classed as functional. The method in brief:
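Mouse 6 Hz (32 mA) quantification, compound given i.p. at the time of peak effect. Groups of at least eight mice at varied doses.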

Data set [17] relates to Mus musculus. As to the kind of experiment: Anticonvulsant activity in ip dosed albino Carworth Farms No.1 mouse assessed as time needs to show peak effect for electric-current for 3 secs-induced seizure after 0.25 hrs by 6Hz minimal clonic seizure test. The data set is classed as functional.
The test system of data set [18] is Mus musculus. Description: Neurotoxicity in albino Carworth Farms No.1 mouse assessed as motor impairment at 100 mg/kg, ip after 1 hr by rotarod test. The class given is toxicity, organism-based. Details: dose 100 mg/kg, route intraperitoneal. Conditions: in vivo. Summed up: as §4
For data set [19], the system named is Mus musculus. As to the kind of experiment: Anticonvulsant activity in albino Carworth Farms No.1 mouse assessed as protection against maximal electroshock-induced seizure at 30 mg/kg, ip after 0.5 hrs. The data set is classed as functional, organism-based. Further details: dose 30 mg/kg. The method in brief:
(§5)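 Mouse MES test with compound given i.p. (30, 100 or 300 mg/kg) in 0.5% methylcellulose; tested at 0.5 and 4 h. Corneal stimulus of 50 mA at 60 Hz for 0.2 s, electrodes primed with 0.5% butacaine in 0.9% NaCl. Protection is abolition of hindlimb tonic extension; scored as protected/tested.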
(In general: Protection in the maximal electroshock model is a classic sign of anticonvulsant action.)

The subject of data set [20] is Mus musculus. Description: Anticonvulsant activity in albino Carworth Farms No.1 mouse assessed as protection against maximal electroshock-induced seizure at 30 mg/kg, ip after 4 hrs. Details: dose 30 mg/kg. The data set is classed as functional, organism-based. The method in brief:
as §5

For data set [21], the system named is Mus musculus. Description: Anticonvulsant activity in albino Carworth Farms No.1 mouse assessed as protection against maximal electroshock-induced seizure at 100 mg/kg, ip after 0.5 hrs. Further details: dose 100 mg/kg. The data set is classed as functional, organism-based. Summed up: as §5
Data set [22] relates to Mus musculus. Description: Anticonvulsant activity in albino Carworth Farms No.1 mouse assessed as protection against maximal electroshock-induced seizure at 100 mg/kg, ip after 4 hrs. The class given is functional, organism-based. Further details: dose 100 mg/kg. The method in brief:
as §5

In data set [23] the test system is Mus musculus. As to the kind of experiment: Anticonvulsant activity in albino Carworth Farms No.1 mouse assessed as protection against maximal electroshock-induced seizure at 300 mg/kg, ip after 0.5 hrs. The data set is classed as functional, organism-based. Details: dose 300 mg/kg. The method in brief: as §5
In data set [24] the test system is Mus musculus. Description: Anticonvulsant activity in albino Carworth Farms No.1 mouse assessed as protection against maximal electroshock-induced seizure at 300 mg/kg, ip after 4 hrs. The data set is classed as functional, organism-based. Details: dose 300 mg/kg. The method in brief: as §5
The test system of data set [25] is Mus musculus. Description: Anticonvulsant activity in albino Carworth Farms No.1 mouse assessed as protection against electric-current for 3 secs-induced seizure at 100 mg/kg, ip after 1 hr by 6Hz minimal clonic seizure test. The class given is functional, organism-based. Further details: dose 100 mg/kg. Summed up:
as §1

In data set [26] the test system is Mus musculus. Description: Neurotoxicity in albino Carworth Farms No.1 mouse assessed as motor impairment at 30 mg/kg, ip after 4 hrs by rotarod test. The data set is classed as toxicity, organism-based. Further details: dose 30 mg/kg, route intraperitoneal. As to conditions: in vivo. Summed up: as §2
In data set [27] the test system is Mus musculus. Description: Neurotoxicity in albino Carworth Farms No.1 mouse assessed as motor impairment at 300 mg/kg, ip after 4 hrs by rotarod test. Conditions: in vivo. Further details: dose 300 mg/kg, route intraperitoneal. The class given is toxicity, organism-based. Summed up:
as §2

Data set [28] has as its system Mus musculus. Description: Toxicity in albino Carworth Farms No.1 mouse maximal electroshock-induced seizure model assessed as death following tonic extension at 100 mg/kg, ip after 4 hrs. The data set is classed as organism-based. Details: dose 100 mg/kg, route intraperitoneal. Conditions: in vivo. Summed up:
(§6)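 Mice (18–25 g) were given 30, 100 or 300 mg/kg i.p. in 0.5% (v/v) aqueous methylcellulose. They were tested at 30 min and 4 h with a corneal electroshock (50 mA, 60 Hz, 0.2 s) through electrodes wetted with 0.5% butacaine hemisulphate in 0.9% NaCl. Protection was abolition of hindlimb tonic extension; death following tonic extension was noted per animals tested.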

Data set [29] deals with Mus musculus. Description: Toxicity in albino Carworth Farms No.1 mouse maximal electroshock-induced seizure model assessed as death following tonic extension at 30 mg/kg, ip after 0.5 hrs. The class given is organism-based. Details: dose 30 mg/kg, route intraperitoneal. As to conditions: in vivo. The method in brief: as §6

Calls of active or inactive are those of the source. The rule behind the calls is not given here.

As for `O=C1NC(=O)[C@@H](c2ccccc2)N2CCC[C@@H]12`, the outcome with Mus musculus [1], with Mus musculus [5], with Mus musculus [6], in the data set with Mus musculus [7], with Mus musculus [8] and with Mus musculus [9] was inactive. Moreover, the outcome in the data set with Mus musculus [10], in the data set with Mus musculus [11], with Mus musculus [12], in the data set on Mus musculus [19], in the data set on Mus musculus [20] and in the data set with Mus musculus [21] was inactive. Moreover, the result in the data set with Mus musculus [22], in the data set with Mus musculus [23], with Mus musculus [24] and with Mus musculus [25] was inactive. In addition, the Activity result with Mus musculus [2], with Mus musculus [3], in the data set with Mus musculus [4], with Mus musculus [13], with Mus musculus [14] and with Mus musculus [15] was “Non-toxic” each time. Also, the Activity result with Mus musculus [18], in the data set with Mus musculus [26] and in the data set with Mus musculus [27] was “Non-toxic” in each case. Moreover, the “Ratio TD50/ED50” value in the data set filed under Mus musculus [16] is recorded as 12.2. Moreover, the Time with Mus musculus [17] was 0.25 h.
As for `C[C@H]1C(=O)NC(=O)[C@@H]2CCCN12`, the Activity entry is listed as “Non-toxic” with Mus musculus [2]; “Non-toxic” in the data set on Mus musculus [3]; “Non-toxic” in the data set on Mus musculus [4]; “Toxic” with Mus musculus [28]; “Toxic” in the data set on Mus musculus [15]; “Toxic” in the data set on Mus musculus [29]. The Activity entry with Mus musculus [26] and in the data set on Mus musculus [27] was “Non-toxic” in each case. Also, the outcome in the data set on Mus musculus [6], in the data set with Mus musculus [7], in the data set on Mus musculus [8], in the data set with Mus musculus [9], with Mus musculus [10] and in the data set on Mus musculus [11] was inactive. The result in the data set on Mus musculus [19], in the data set on Mus musculus [20], in the data set on Mus musculus [21], in the data set with Mus musculus [22], with Mus musculus [23] and in the data set with Mus musculus [24] was inactive.
